# TAAR1 antag – human TAAR1 antagonism; Q96RJ0; CHO RD-HGA16 TAAR1, Fluo-8 calcium fluorescence, antagonist; inhibition, % at 3 µM; actives 1.5% (n = 360,000);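 active means inhibition above a per-plate cutoff, the mean inhibition of test compounds on that plate plus 3 SD, cut at about 49% in these data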;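 further: 0% = DMSO plus EC80 beta-PEA response and 100% = DMSO alone without agonist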
#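 Test system – hTAAR1-expressing CHO RD-HGA16 cells, Gα16-coupled · Also added – β-PEA at EC80 concentration, post-compound challenge · Compound – 3 µM, single point · Incubation – dye loading 75 min at 37 °C, then 30 min room temperature · Measured by – Fluo-8 intracellular calcium dye fluorescence, real-time kinetic reads · Benchmarks – vehicle and agonist controls · Replicates – singlicate, one well per test compound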
# MC4R barr agon – human MC4R agonism via beta-arrestin; P32245; activation, % at 8.9 µM; AID 540308; U2OS MC4R beta-arrestin complementation, luminescence; percent of melanotan II response, DMSO zero; actives 0.98% (n = 360,000);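 active means activation above a per-plate cutoff, the mean activation of sample wells on that plate plus 3 SD, cut at about 8% in these data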
# TAAR1 agonist – agonists of human TAAR1 | CHO RD-HGA16 TAAR1, Fluo-8 calcium fluorescence; vehicle wells 0%, saturating PEA agonist 100% | activation, % at 3 µM | AID 624467 | actives 0.99% (n = 360,000);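 active means activation above the mean activation of all test compounds in the run plus 3 SD, cut at about 38% in these data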
#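 Test system: RD-HGA16 (CHO) cells co-expressing Gα16 and hTAAR1 / Benchmarks: DMSO vehicle as 0%, PEA at EC100 as 100% / Repeats: no replicates (n 1) / Measure: % activation from peak over basal fluorescence ratio, DMSO-to-PEA scaled / Timing: 17-24 h plating, Fluo-8 75 min 37 °C, 30 min RT / Technique: kinetic Fluo-8 calcium fluorescence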
# MC4R antagonist – blocks human MC4R cAMP signaling; P32245; MC4R-expressing cells, MTII-stimulated cAMP, LANCE TR-FRET; inhibition, % at 6.5 µM; actives 0.48% (n = 360,000); AID 540295;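 active means inhibition above its plate's cutoff, the mean of tested wells on that plate plus 3 SD, cut at about 29% in these data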;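 further: 0% = Melanotan II alone and 100% = Melanotan II plus saturating MCL0020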
#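 System: U2OS-MC4R stable cell line; Technique: Eu-cAMP/anti-cAMP TR-FRET, emission 671 nm; Repeats: single well per compound; Also added: Melanotan II; Dosing: one concentration, 6.5 µM nominal; Schedule: 30-min compound, 1-h challenge, 1-h detection, room temperature.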
# HTR2A ag – agonists of mouse serotonin 5-HT2A receptor (HTR2A); activation, % at 7.6 µM; P35363; actives 0.66% (n = 360,000); CHO-K1 mHTR2A beta-arrestin complementation, luminescence; percent of 30 µM serotonin response;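 active means activation above a run cutoff, the mean activation of all tested compounds plus 3 SD, cut at about 14% in these data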;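 further: 0% = plate median of compound wells and 100% = 30 µM serotonin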
# B2AR ag – agonists of human beta-2 adrenergic receptor inducing internalization; response, % (no concentration beside the values); P07550; actives 0.43% (n = 340,000); Am2.2-beta2AR cells, FAP receptor internalization, flow cytometry;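 active means response above a set limit, near 3 SD of response in nonfluorescent compounds, cut at about 42% in these data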
# Target sequence (P07550 whole entry, looked up): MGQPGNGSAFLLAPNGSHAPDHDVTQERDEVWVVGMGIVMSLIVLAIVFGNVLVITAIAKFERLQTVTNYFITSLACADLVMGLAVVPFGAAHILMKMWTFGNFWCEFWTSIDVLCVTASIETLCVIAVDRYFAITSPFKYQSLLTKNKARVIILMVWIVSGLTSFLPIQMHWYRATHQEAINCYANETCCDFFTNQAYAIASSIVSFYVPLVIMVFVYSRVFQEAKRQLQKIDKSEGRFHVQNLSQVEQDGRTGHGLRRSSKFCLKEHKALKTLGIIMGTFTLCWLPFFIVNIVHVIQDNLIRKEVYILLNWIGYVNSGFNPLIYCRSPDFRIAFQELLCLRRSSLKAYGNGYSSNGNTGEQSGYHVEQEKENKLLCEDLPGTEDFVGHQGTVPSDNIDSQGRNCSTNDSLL
# TAAR1 nonsel count – counter-screen for TAAR1 antagonists: nonselective antagonists; shares compounds with TAAR1 antag; counterscreen cell line, calcium fluorescence, antagonist mode; inhibition, % at 3 µM; actives 77% (n = 2,400); AID 651780; in the data active means inhibition above about 22%;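 further: CHO-Ga16 host cells stimulated with ATP at an EC80 level; 0% = agonist EC80 plus vehicle and 100% = vehicle without agonist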
# TAAR1 antag conf – human TAAR1 antagonism, confirmed; shares compounds with TAAR1 antag; TAAR1-expressing cells, fluorescence antagonist read-out; inhibition, % at 3 µM; actives 40% (n = 2,400); AID 651785; in the data active means inhibition above about 49%;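 further: CHO-Ga16 host cells challenged with agonist PEA near its EC80; 0% = agonist at EC80 plus vehicle and 100% = vehicle with no agonist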
# Ga16 ag counter – counter-screen for TAAR1 antagonists: nonselective Ga16 agonists | actives 18% (n = 2,400) | activation, % at 3 µM | Ga16-expressing cells, calcium fluorescence, agonist counterscreen | shares compounds with TAAR1 antag; in the data active means activation above about 12%;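 further: 0% = vehicle wells and 100% = saturating stimulus response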
# TAAR1 ag count – counter-screen for human TAAR1 antagonists: TAAR1 agonists; shares compounds with TAAR1 antag; hTAAR1 cell line, fluorescence activation, agonist mode; activation, % at 3 µM; actives 2% (n = 2,400); in the data active means activation above about 37%;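 further: CHO cells stably expressing TAAR1 with calcium dye readout; 0% = DMSO vehicle and 100% = full agonist response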
# An asterisk follows results filed as active; . = no result given. An excerpt weighted towards active compounds, which were near 4.3% of everything screened.
SMILES,TAAR1 antag,MC4R barr agon,TAAR1 agonist,MC4R antagonist,HTR2A ag,B2AR ag,TAAR1 nonsel count,TAAR1 antag conf,Ga16 ag counter,TAAR1 ag count
OCc1ccccc1CNCc1ccccc1,-0.3,-0.8,7.3,-0.5,-2.7,0.6,.,.,.,.
COc1ccc(CCNC(=O)C(=O)NCC2CCCN2S(=O)(=O)c2ccc(OC)cc2)cc1 (configuration not stated),73.7*,-2.1,18.0,7.2,5.7,11.8,29.4*,57.2*,14.4*,19.2
CCCCOCC1CN(CCCC)S(=O)(=O)c2c(cccc2Sc2ccc(OC)c(OC)c2)O1 (configuration not stated),-18.9,.,0.0,.,.,.,.,.,.,.
Cn1c(=O)n(C)c2cc([N+](=O)[O-])c(N3CCN(S(=O)(=O)c4ccccc4)CC3)cc21,61.9*,-1.5,21.9,14.9,-1.2,1.2,26.3*,54.0*,14.7*,23.1
COc1ccc(-c2coc3c(C(=O)Nc4cccc(C(C)=O)c4)cccc23)c(C)c1,57.2*,-0.9,0.7,20.3,1.9,.,30.9*,30.8,0.9,-1.4
CCN(C(=O)Cn1cnc2c1c(=O)n(C)c(=O)n2C)C1CCCCC1,1.9,3.4,6.8,-0.2,13.5,-5.3,.,.,.,.
Cc1cc(NC(=O)CSc2nc3ccccc3c(=O)n2CCCC(=O)NCc2ccccc2)n[nH]1,17.1,2.5,7.7,-10.0,3.6,5.1,.,.,.,.
Cn1cc(CN2CCC(C(=O)N3CCCC3)CC2)c(-c2ccccc2F)n1,-5.8,1.5,0.3,3.7,-1.1,0.2,.,.,.,.
COc1ccc(C(C(=O)NCC2CCCO2)N(Cc2cccs2)C(=O)c2snc(C(N)=O)c2N)cc1OC (configuration not stated),54.6*,0.0,22.8,1.7,-0.4,11.9,24.9*,43.7,8.8,15.0
CN(Cc1ccccc1)c1nc2c(c(=O)n(C)c(=O)n2C)n1CCCc1ccccc1,49.4*,1.1,8.9,4.8,-9.5,-1.1,27.4*,52.0*,17.3*,39.5*
C[C@H]1CN([C@@H](C)CO)C(=O)CCCn2nncc2CO[C@H]1CN(C)C(=O)C1CCCCC1,2.1,0.7,-0.3,-1.5,0.9,.,.,.,.,.
CCOc1ccc(C(=O)CCC(=O)N2CCN(S(=O)(=O)c3cccc(F)c3)CC2)cc1,69.9*,-0.8,-0.7,-1.9,-3.3,2.8,6.4,5.0,2.1,3.5
CCCCCCCC/C=C\CCCCCCCC(=O)O,-5.0,-0.4,1.5,-1.8,-4.4,-3.1,.,.,.,.
O=C(OCC(=O)N1CCc2ccccc21)c1c2c(nc3ccccc13)CCCC2,57.1*,-1.8,2.5,4.4,-5.2,18.1,24.0*,37.1,1.4,3.5
COc1cc(-c2coc3c(C(=O)NCc4ccc(C(F)(F)F)cc4)cccc23)ccc1O,11.1,-0.2,5.5,2.0,-3.4,.,.,.,.,.
CSc1ccc(CCNC(=O)c2nn(C)c3c2CS(=O)(=O)c2ccccc2-3)cc1,61.1*,0.2,8.1,7.9,3.1,3.6,33.6*,49.9*,7.9,7.7
CC(C)(C)[C@@H]1COC(=O)[C@H](Cc2ccc(F)cc2)C/C=C\C[C@H](CC(=O)N(CCO)Cc2ccccc2)C(=O)N1,49.9*,-1.4,33.5,7.7,2.2,3.0,19.0,40.3,8.8,12.1
Cc1nc2c(OCc3ccc(OC(F)F)cc3)cccn2c1N(C)C(=O)CCC1CCCC1,77.9*,0.8,2.2,14.2,-6.0,.,38.9*,53.9*,6.7,3.0
COc1ccccc1Cn1c(=S)[nH]c2ccc(Br)cc2c1=O,-27.3,1.2,-1.6,6.1,5.1,-5.5,.,.,.,.

# High-throughput results: PubChem, several laboratories
